Screening data as filed in PubChem.
The list is not random: actives were taken first. Their share in the collection is about 0.86%.
Rtt109 Vps75: inhibitors of C. albicans Rtt109/Vps75 HAT, primary screen, biochemical, ThioGlo CoA-SH fluorescence, plate reader. inhibition, % at 34.9 µM. AID 540336, 2011. Histone acetyltransferase RTT109 (Candida albicans (strain SC5314 / ATCC MYA-2876)), …. 330,000 tested, 0.16% active. purified Rtt109/Vps75, 4 h;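 active = inhibition of at least 50% in every replicate; inconclusive = best replicate reaches 50% inhibition but some replicates fall short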
Target sequence (Q5AAJ8 whole entry, looked up): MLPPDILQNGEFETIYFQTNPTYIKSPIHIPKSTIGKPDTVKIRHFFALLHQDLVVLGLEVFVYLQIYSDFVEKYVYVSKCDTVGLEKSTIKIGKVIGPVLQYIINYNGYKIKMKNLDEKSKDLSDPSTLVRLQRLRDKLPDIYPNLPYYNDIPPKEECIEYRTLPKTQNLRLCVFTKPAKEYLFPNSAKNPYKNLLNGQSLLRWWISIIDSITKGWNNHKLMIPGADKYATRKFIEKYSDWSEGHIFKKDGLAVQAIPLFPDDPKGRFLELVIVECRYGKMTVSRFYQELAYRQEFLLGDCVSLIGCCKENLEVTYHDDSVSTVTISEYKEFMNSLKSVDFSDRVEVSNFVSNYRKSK
miR-122 sensor: miR-122 Renilla sensor signal increase in Huh7, primary screen, miR-122 inhibitor project, cell-based, single point, plate reader. 340,000 tested, 0.3% active. activation (reporter increase), % at 12.5 µM. AID 602342, 2012. Huh7 miR-122 Renilla luciferase sensor, 48 h; neutral wells = 0, positive control = 100;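 active = mean replicate activation score at least 90 and every replicate individually at or above 90; inconclusive = only one of the two criteria met; inactive = neither criterion met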;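 also: higher luciferase means less miR-122 activity so hits act as miR-122 inhibitors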
S100A4 MyoIIA: inhibitors of S100A4-myosin IIA peptide binding, primary screen, biochemical, fluorescence polarization, TAMRA-MyoIIA peptide; inhibition, % at 10.7 µM; Protein S100-A4 (Homo sapiens), P26447; 360,000 tested, 0.14% active;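 active = mean inhibition of at least 70% across replicates, with every replicate also reaching that level; inconclusive = mean inhibition reaches 70% but some replicates fall short; inactive = mean inhibition below 70%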
Target sequence (P26447 whole entry, looked up): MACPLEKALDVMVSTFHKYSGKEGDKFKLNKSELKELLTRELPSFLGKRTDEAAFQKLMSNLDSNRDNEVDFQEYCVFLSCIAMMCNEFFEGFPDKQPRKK
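Material: S100A4 monomer (human). Medium: Calcium-containing HEPES buffer, pH 7.2. Probe or stimulus: labelled myosin peptide probe, 5 nM. Compound dosing: one concentration per compound. Timing: polarization read 5 min after assay mix addition, stable 5–60 min. Benchmarks: DMSO as neutral control, TFP as positive control.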
ERAP1 HTS inh: human ERAP1 aminopeptidase inhibitors, primary screen, biochemical, single point, plate reader. Endoplasmic reticulum aminopeptidase 1 (Homo sapiens), Q9NZ08. recombinant ERAP1, Leu-AMC fluorescence, 60 min. inhibition, % at 10.7 µM. 340,000 tested, 0.15% active. AID 652197, 2013;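 active = mean replicate inhibition of at least 30%, or all replicates individually reaching that 30% level; inactive = mean below 30% and not every replicate reaching it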;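 also: 0% = neutral control wells and 100% = L-leucinethiol positive control wells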
MLL AF4-AF9 inh: inhibitors of AF4 peptide binding to AF9, primary screen, biochemical, AlphaScreen, biotin-AF4 peptide, FLAG-AF9, single point; 350,000 tested, 0.47% active; Protein AF-9 (Homo sapiens), P42568; inhibition, % at 10 µM; AID 651704, 2012;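 active = every replicate reaching a set inhibition limit, whatever the replicate mean, cut at about 25% in these data; inconclusive = mean inhibition reaches that limit but some replicates miss it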;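 also: 0% = plate neutral control median and 100% = total signal loss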
* = called active by the depositor; u = inconclusive; x = no result shown; ! = a repeat was not active; [ ] = remark or other dose.

SMILES	Rtt109 Vps75	miR-122 sensor	S100A4 MyoIIA	ERAP1 HTS inh	MLL AF4-AF9 inh
C[C@H](NC(=O)C[C@H]1CC[C@H](NC(=O)C2CCC2)[C@@H](CO)O1)c1ccccc1	x	x	5	-2	0
CCC(=O)NC(c1ccc(OC)cc1)c1c(O)ccc2ccccc12 (stereo unspecified)	10	22	-1	-4	-3
COc1ccc2c(C)cc(N3CCN(Cc4ccccc4)CC3)nc2c1	-2	2	-1	37*	5
C[C@H]1CCCCO[C@H](CN(C)C(=O)CCC(F)(F)F)[C@@H](C)CN([C@@H](C)CO)C(=O)c2cc(NS(=O)(=O)c3ccc(F)cc3)ccc2O1	x	0[16.7 µM]	0	5	6
CC(=O)N1/C(=C/c2ccc(N(C)C)cc2)C(=O)c2ccccc21	-2	x	-30	2	44*
CC(=O)NC(c1ccc(C)cc1)c1cc(Cl)c2cccnc2c1O (stereo unspecified)	-1	-31	-2	2	-3
CC(=O)N(C1=C(Cl)C(=O)c2ccccc2C1=O)C1CCCCC1	3	6	-2	68*	15
C[C@H](CO)N1C[C@H](C)[C@@H](CN(C)Cc2cccc(F)c2)Oc2ncc(C#C[C@@H](C)O)cc2C1=O	x	7[16.7 µM]	141*	-6	-2
O=C(Nc1ccc(NC(=O)c2ccncc2)cc1)c1ccncc1	x	x	-3	-2	-16
C=CC#CC1(O)CC(C)[N+](C)(C)CC1C (stereo unspecified)	-10	x	2	106*	-7
O=C1c2ccccc2NC(c2ccco2)N1O (stereo unspecified)	6	-3	x	x	x
CC(C(=O)NC1C=CS(=O)(=O)C1)N1C(=O)/C(=C/c2ccc(Cl)cc2)SC1=S (stereo unspecified)	139*	-2	4	-2	3
C[C@@H]1CN([C@H](C)CO)C(=O)c2cccc(NC(=O)C3CC3)c2O[C@@H]1CN(C)Cc1ccccc1	x	-5[16.7 µM]	-12	1	-1
CCCCCCCn1c2c(c(=N)c3c1CCC3)CCCC2	24	x	2	83*	2
CCOC(=O)c1c(-c2ccccc2)oc2cc(CN(C)C)c(O)c(CN(C)C)c12	12	x	-2	1	36*
CC(=O)c1cccc(NC(=O)NCCc2c[nH]c3ccccc23)c1	-9	x	-6	x	-3
COC(=O)CN1C(=O)C(C)(C)Oc2ccc(C(=O)Nc3ccccc3F)cc21	22	x	-2	-6	-1
Cc1cc(F)ccc1C(O)c1ncc(-c2ccccc2F)[nH]1 (stereo unspecified)	x	112*	-4	9	4
C[C@H](O)C#Cc1ccc([C@H]2[C@H]3CN(C(=O)Nc4ccccc4)CCCCN3[C@H]2CO)cc1	x	-3[16.7 µM]	3	1	-5
Cc1ccc(C(=O)NCC(=O)OCC(=O)NC(C)C2CC3CCC2C3)cc1 (stereo unspecified)	51*	3	0	-8	1
N#Cc1ccc(-c2ccc([C@@H]3[C@@H](CO)N4C(=O)CN(C(=O)C5CC5)C[C@H]34)cc2)cc1	x	x	83*	4	2
CCCN1C(=O)/C(=C/c2nc3ccccc3c(=O)[nH]2)c2ccccc21	4	x	0	6	1
COc1ccc(S(=O)(=O)N(C)C[C@@H]2OCCCC[C@H](C)Oc3ccc(NC(=O)Nc4c(C)noc4C)cc3C(=O)N([C@@H](C)CO)C[C@H]2C)cc1	x	7[16.7 µM]	-18	1	2
CCCCCOC(=O)c1[nH]c2c(c1C)C(=O)CC(c1ccco1)C2 (stereo unspecified)	5	121*	x	x	x
O=C(NC1CCCC1)N[C@H]1C=C[C@H](CC(=O)N2CCOCC2)O[C@H]1CO	x	1[16.7 µM]	-20	0	2
SMILES	Rtt109 Vps75	miR-122 sensor	S100A4 MyoIIA	ERAP1 HTS inh	MLL AF4-AF9 inh
COc1ccc(NC(=O)N(C)C[C@H]2Oc3c(NC(=O)NC4CCCCC4)cccc3C(=O)N([C@H](C)CO)C[C@H]2C)cc1	x	3[16.7 µM]	88*	2	3
NCCNC(=O)c1c(O)c2cccc3c2n(c1=O)CCC3	5	0	2	31*	4
C[C@@H]1CN([C@@H](C)CO)C(=O)Cc2cc(NC(=O)CCN3CCOCC3)ccc2O[C@H]1CN(C)Cc1ccncc1	x	-3[16.7 µM]	8	0	-19
Cc1cc(N=Nc2ccccc2C(=O)O)c(C)c(C)c1O	37	x	-26	1	x
C[C@H](CO)N1C[C@H](C)[C@H](CN(C)Cc2ccncc2)Oc2cc(-c3ccccc3)ccc2S1(=O)=O	x	-9[16.7 µM]	-5	-2	7
CC1COCC(C)N1C1=C(Cl)C(=O)c2ccccc2C1=O (stereo unspecified)	0	x	5	4	27*
CN(C)C(CNC(=O)c1ccc(-c2ccccc2)cc1)c1ccccc1 (stereo unspecified)	4	x	-3	-2	9
C[C@H](CO)N1C[C@H](C)[C@@H](CN(C)Cc2cncnc2)Oc2ncc(-c3ccc(F)cc3)cc2C1=O	x	5[16.7 µM]	2	-6	-3
CC(C)[N+]1=C2C=CC=CC=C2SC12C([N+](=O)[O-])=CC(=[N+]([O-])[O-])C=C2[N+](=O)[O-] (stereo unspecified)	x	-4	-9	2	29*
C[C@@H]1CCCCO[C@@H](CN(C)C(=O)c2ccccc2)[C@H](C)CN([C@H](C)CO)C(=O)c2cc(NC(=O)Nc3ccc(C(F)(F)F)cc3)ccc2O1	x	-16[16.7 µM]	2	1	1
Cc1noc(C)c1NC(=O)Nc1ccc2c(c1)C(=O)N([C@@H](C)CO)C[C@H](C)[C@@H](CN(C)C(=O)Nc1ccc(C(F)(F)F)cc1)OCCCC[C@@H](C)O2	x	2[16.7 µM]	-20	0	3
Cc1cccc(N(C(=O)CNC(=O)c2ccco2)C(C(=O)NC2CCCCC2)c2cccnc2)c1 (stereo unspecified)	-7	x	0	4	-16
CN1c2ccc(C3=CCCCC3)cc2[C@@H]2[C@@H](CCN2C(=O)C2CC2)[C@H]1CO	x	x	118*	0	18
COc1ccc(S(=O)(=O)N(C)C[C@@H]2OCCCC[C@@H](C)Oc3ccc(NC(=O)Nc4ccc(C(F)(F)F)cc4)cc3C(=O)N([C@H](C)CO)C[C@@H]2C)cc1	x	15[16.7 µM]	99*	-8	-11
C[C@@H]1CN([C@H](C)CO)C(=O)Cc2cc(N(C)C)ccc2O[C@@H]1CN(C)Cc1ccc(Oc2ccccc2)cc1	x	9[16.7 µM]	-1	0	51*
CC(=O)N(C)C[C@@H]1Oc2cc(C3=CCCC3)ccc2S(=O)(=O)N([C@@H](C)CO)C[C@@H]1C	x	-2[16.7 µM]	6	1	-2
Cc1cc(C)c(C)c(S(=O)(=O)Nc2ccc3cn[nH]c3c2)c1C	-3	157*	2	-4	0
C[C@H](CO)N1C[C@H](C)[C@@H](CN(C)S(=O)(=O)c2cccs2)OCCCC[C@H](C)Oc2ccc(NS(C)(=O)=O)cc2C1=O	x	52[16.7 µM]	106*	-6	-7
